Results on 16 molecules are retold here after ChEMBL document CHEMBL1125248, “Synthesis and anticancer activity of various 3'-deoxy pyrimidine nucleoside analogues and crystal structure of 1-(3-deoxy-beta-D-threo-pentofuranosyl)cytosine” (1991).

A value given as a limit tells only on which side of the number the result lay.

Holding throughout (assay type): functional
For assay [1], the system named is L1210. Description: Effective dose to inhibit the replication of L1210 cell line in vitro. As to conditions: Mus musculus, read-out: ED50 (the source's name). In short, it runs like this:
(§1)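 Murine L1210, P388 and S-180 cells grown as suspension cultures in Fischer's medium with 10% horse serum at 37 °C under 5% CO2. Various concentrations added to exponentially growing cells at 2 × 10⁴ cells/mL. Cells counted against drug-free controls after 24, 48 and 72 h. ED50 (50% inhibition of replication) estimated from dose-response curves of at least two independent experiments.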

The subject of assay [2] is CCRF-CEM. Put plainly: Inhibit the replication of CCRF-CEM cell line in vitro. To be noted: Homo sapiens, read-out: ED50 (the source's name). A digest of the protocol: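 Human CCRF-CEM lymphoblastic leukemia cells held in suspension in RPMI medium with 10% horse serum, 37 °C, humidified 5% CO2. Test agent at various concentrations added to exponential-phase cultures (2 × 10⁴ cells/mL). Cell numbers compared with untreated cultures at 24, 48 and 72 h. 50% replication-inhibiting concentration read from dose-response curves, at least two independent experiments.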

Assay [3] has as its system P388. Description: Effective dose to inhibit the replication of P388 cell line in vitro. As to conditions: Mus musculus, read-out: ED50 (the source's name). In short, it runs like this: as §1
Assay [4] has as its system CCRF S-180. Put plainly: Effective dose to inhibit the replication of S180 cell line in vitro. As to conditions: Mus musculus, read-out: ED50 (the source's name). A digest of the protocol:
as §1

With `Nc1ccn([C@@H]2O[C@H](CO)[C@@H](O)[C@@H]2O)c(=O)n1` [CYTARABINE], the EC50 in assay [1] worked out at 0.05 µM; in assay [2], 0.005 µM; in assay [3], 0.02 µM; in assay [4] it was 0.2 µM.

Turning to `Nc1nc(=O)n([C@@H]2O[C@H](CO)C[C@H]2O)cc1I`, the EC50 in assay [1], in assay [2], in assay [3] and in assay [4] was more than 100 µM in each case.

Regarding `CC(=O)O[C@H]1C[C@@H](CO)O[C@H]1n1ccc(N)nc1=O`, the EC50 in assay [1] was found to be 5 µM; in assay [2], 3 µM; in assay [3] it was 2 µM; in assay [4] it was 20 µM.

As to `CC(=O)OC[C@@H]1C[C@H](OC(C)=O)[C@H](n2ccc(N)nc2=O)O1`, the EC50 amounted to 20 µM in assay [1], 1 µM in assay [2], 10 µM in assay [3] and 30 µM in assay [4].

With `O=c1[nH]c(=O)n([C@@H]2O[C@H](CO)C[C@@H]2O)cc1I`, the EC50 in assay [1], in assay [2], in assay [3] and in assay [4] was more than 100 µM each time.

On to `Nc1ccn([C@@H]2O[C@H](CO)C[C@@H]2O)c(=O)n1`, for which the EC50 in assay [1] was 10 µM; in assay [2], 2 µM; in assay [3], 5 µM; in assay [4], 34 µM.

As for `Nc1ccn([C@@H]2O[C@H](CO)C[C@H]2O)c(=O)n1`, the EC50 in assay [1] worked out at 5 µM; in assay [2] it was 25 µM; in assay [3], 2.5 µM; in assay [4], 15 µM.

Regarding `O=c1[nH]c(=O)n([C@@H]2O[C@H](CO)C[C@@H]2O)cc1Br`, the EC50 in assay [1], in assay [2], in assay [3] and in assay [4] was more than 100 µM in each case.

Turning to `CC(=O)Nc1ccn([C@@H]2O[C@H](CO)C[C@@H]2OC(C)=O)c(=O)n1`, the EC50 in assay [1], in assay [2], in assay [3] and in assay [4] was more than 100 µM each time.

For `CC(=O)OC[C@@H]1C[C@H](O)[C@H](n2ccc(N)nc2=O)O1`, the EC50 in assay [1] came out at 3 µM; in assay [2], 0.4 µM; in assay [3] it was 3 µM; in assay [4], 13 µM.

Regarding `O=c1[nH]c(=O)n([C@@H]2O[C@H](CO)C[C@@H]2O)cc1Cl`, the EC50 in assay [1], in assay [2], in assay [3] and in assay [4] was more than 100 µM each time.

As to `O=c1ccn([C@@H]2O[C@H](CO)C[C@H]2O)c(=O)[nH]1`, the EC50 in assay [1] is 50 µM; in assay [2] it was more than 100 µM; in assay [3], 25 µM; in assay [4] it was more than 100 µM.

For the molecule `O=c1ccn([C@@H]2O[C@H](CO)C[C@@H]2O)c(=O)[nH]1`, the EC50 in assay [1], in assay [2], in assay [3] and in assay [4] was more than 100 µM in each case.

In the case of `O=c1[nH]c(=O)n([C@@H]2O[C@H](CO)C[C@H]2O)cc1Br`, the EC50 in assay [1], in assay [2], in assay [3] and in assay [4] was more than 100 µM throughout.

With `CC(=O)Nc1ccn([C@@H]2O[C@H](COC(C)=O)C[C@@H]2OC(C)=O)c(=O)n1`, the EC50 in assay [1] is more than 100 µM; in assay [2], 23 µM; in assay [3], more than 100 µM; in assay [4] it was more than 100 µM.

On to `Nc1nc(=O)n([C@@H]2O[C@H](CO)C[C@H]2O)cc1Br`, for which the EC50 in assay [1], in assay [2], in assay [3] and in assay [4] was more than 100 µM throughout.
